Measured values as given in ChEMBL document CHEMBL1127053, “3,4-Dimethyl-4-(3-hydroxyphenyl)piperidines: opioid antagonists with potent anorectant activity” (J Med Chem, 1993).

How the values were obtained:
[1] = target: Adrenergic receptor beta (Rattus norvegicus, UniProt P18090+P10608+P26255); test: Tested for affinity against beta-adrenergic using [3H]dihydroalprenolol in rat brain; format: tissue-based
In short: (§1)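 Radioligand binding in cortical membranes from male Sprague-Dawley rats (110-150 g). Ligands: [3H]serotonin for 5-HT1, [3H]QNB for muscarinic, [3H]WB4101 for α1, [3H]clonidine for α2, [3H]dihydroalprenolol for β-adrenergic.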

[2] = target: D(2) dopamine receptor (Rattus norvegicus, UniProt P61169); test: Tested for affinity against dopamine D2 receptor using […] in rat brain; format: tissue-based
Sequence of D(2) dopamine receptor (P61169 whole entry): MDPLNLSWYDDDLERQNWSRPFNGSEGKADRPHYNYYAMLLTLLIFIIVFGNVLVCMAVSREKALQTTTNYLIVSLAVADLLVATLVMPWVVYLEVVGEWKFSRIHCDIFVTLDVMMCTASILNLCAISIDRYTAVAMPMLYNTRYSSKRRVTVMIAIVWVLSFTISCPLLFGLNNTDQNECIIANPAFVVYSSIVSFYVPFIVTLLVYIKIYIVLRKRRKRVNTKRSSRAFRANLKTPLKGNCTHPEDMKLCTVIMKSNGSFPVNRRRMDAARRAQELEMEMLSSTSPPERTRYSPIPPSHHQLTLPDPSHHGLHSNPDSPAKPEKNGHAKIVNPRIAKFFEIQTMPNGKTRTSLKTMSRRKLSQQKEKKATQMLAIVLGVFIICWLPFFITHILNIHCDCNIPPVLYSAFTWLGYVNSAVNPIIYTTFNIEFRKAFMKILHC

[3] = target: Mu-type opioid receptor (Cavia porcellus) (UniProt P97266); conditions: Ileum, 2 nM
Sequence of Mu-type opioid receptor (Cavia porcellus) (P97266 whole entry): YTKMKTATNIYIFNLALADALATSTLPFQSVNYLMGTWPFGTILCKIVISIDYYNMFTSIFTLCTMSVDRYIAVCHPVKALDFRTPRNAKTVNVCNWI

[4] = target: Kappa-type opioid receptor (Cavia porcellus) (UniProt P41144); conditions: Ileum, 2 nM
Sequence of Kappa-type opioid receptor (Cavia porcellus) (P41144 whole entry): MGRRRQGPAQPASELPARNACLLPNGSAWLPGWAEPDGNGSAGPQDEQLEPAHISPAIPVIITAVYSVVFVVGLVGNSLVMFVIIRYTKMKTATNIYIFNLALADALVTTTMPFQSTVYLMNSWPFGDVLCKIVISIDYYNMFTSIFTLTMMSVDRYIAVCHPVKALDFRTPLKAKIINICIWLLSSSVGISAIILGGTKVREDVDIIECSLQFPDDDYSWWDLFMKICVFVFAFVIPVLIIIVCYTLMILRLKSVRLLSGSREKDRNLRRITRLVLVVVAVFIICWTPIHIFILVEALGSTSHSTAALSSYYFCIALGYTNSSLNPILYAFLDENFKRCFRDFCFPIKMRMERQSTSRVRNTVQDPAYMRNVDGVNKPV

[5] = tested on: Rattus norvegicus; test: Tested for concentration required to reduce the food consumption by 20 % subcutaneously; format: functional; conditions: Rattus norvegicus, sc; read-out: ED50
In short: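 Obese Zucker rats, 3-4 months old, trained to eat only 8 am-4 pm. Groups of 4 (2 male, 2 female), with one saline control group daily. Compound in saline with 10% DMSO, given sc on 3 consecutive days, typical doses 5.0-0.08 mg/kg (0.02-20 in some cases). Intake measured over the first 4 h. ED20 from regression of the linear portion of the dose-response curve.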

[6] = target: Kappa-type opioid receptor (Rattus norvegicus) (UniProt P34975); test: Antagonism of bremazocine induced kappa receptor diuresis in rats at a concentration of 0.08 mg/kg subcutaneously; format: functional, organism-based; parameters: dose 0.08 mg/kg
Sequence of Kappa-type opioid receptor (Rattus norvegicus) (P34975 whole entry): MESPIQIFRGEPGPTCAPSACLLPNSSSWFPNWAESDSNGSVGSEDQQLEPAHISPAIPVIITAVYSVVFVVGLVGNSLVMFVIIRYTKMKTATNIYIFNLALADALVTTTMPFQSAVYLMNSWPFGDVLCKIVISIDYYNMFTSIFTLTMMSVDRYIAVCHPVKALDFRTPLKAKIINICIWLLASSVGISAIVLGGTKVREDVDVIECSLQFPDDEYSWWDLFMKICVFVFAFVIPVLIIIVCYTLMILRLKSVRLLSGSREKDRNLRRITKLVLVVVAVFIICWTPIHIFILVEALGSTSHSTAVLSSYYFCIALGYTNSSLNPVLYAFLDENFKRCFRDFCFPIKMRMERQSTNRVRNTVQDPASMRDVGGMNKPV
In short: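 Male Long-Evans hooded rats (350-500 g), reused no more than twice weekly. Bremazocine 0.08 mg/kg sc, test antagonist sc on the opposite side without delay. Rats housed in metabolism cages; urine volume recorded at 2 and 5 h. 3 rats/dose, doses varied 2-fold. AD50 = dose reducing cumulative 5-h induced urination by 50%.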

[7] = target: Delta-type opioid receptor (Rattus norvegicus, UniProt P33533); test: Binding affinity towards delta-opioid receptor by displacement of [3H]DADL in rat brain homogenates; format: tissue-based
Sequence of Delta-type opioid receptor (P33533 whole entry): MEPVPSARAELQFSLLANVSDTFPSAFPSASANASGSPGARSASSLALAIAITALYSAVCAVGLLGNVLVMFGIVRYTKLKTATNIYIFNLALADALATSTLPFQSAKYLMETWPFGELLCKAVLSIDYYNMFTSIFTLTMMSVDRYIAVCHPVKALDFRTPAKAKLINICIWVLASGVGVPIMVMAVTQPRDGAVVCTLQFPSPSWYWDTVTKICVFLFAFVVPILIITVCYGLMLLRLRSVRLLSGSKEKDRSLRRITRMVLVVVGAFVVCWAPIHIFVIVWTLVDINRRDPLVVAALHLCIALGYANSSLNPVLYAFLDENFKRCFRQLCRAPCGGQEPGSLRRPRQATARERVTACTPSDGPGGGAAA
In short: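 Radioligand displacement. Kappa: [3H]EKC, guinea pig cortex, with fentanyl and DADL added to block mu/delta binding. Delta: [3H]DADL, rat brain homogenate.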

[8] = target: Muscarinic acetylcholine receptor; test: Tested for affinity against muscarinic acetylcholine using [3H]quinuclidinyl benzylate in rat brain; format: tissue-based; in short: as §1
[9] = target: Mu-type opioid receptor (Mus musculus) (UniProt P42866); test: Antagonistic activity towards morphine induced mu-opioid receptor by mouse writhing assay at 1.25 mg/kg subcutaneously; format: functional, organism-based; parameters: dose 1.25 mg/kg
Sequence of Mu-type opioid receptor (Mus musculus) (P42866 whole entry): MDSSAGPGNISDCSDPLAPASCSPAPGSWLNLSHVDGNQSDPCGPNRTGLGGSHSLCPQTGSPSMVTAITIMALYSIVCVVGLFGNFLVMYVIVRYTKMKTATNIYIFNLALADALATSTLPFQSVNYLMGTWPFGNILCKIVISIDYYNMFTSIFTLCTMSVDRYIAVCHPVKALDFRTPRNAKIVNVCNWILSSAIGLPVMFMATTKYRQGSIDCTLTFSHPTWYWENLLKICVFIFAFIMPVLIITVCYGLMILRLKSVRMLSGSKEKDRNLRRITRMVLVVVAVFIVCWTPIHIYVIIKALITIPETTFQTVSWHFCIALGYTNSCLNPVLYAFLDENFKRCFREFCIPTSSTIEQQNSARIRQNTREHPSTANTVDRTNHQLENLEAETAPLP
In short: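 Mouse acetic acid writhing: 0.6% acetic acid ip, writhes counted for 10 min starting 5 min after injection. Agonist (morphine 1.25 mg/kg or U50,488 2.5 mg/kg) and antagonist given sc 20 min before acid. 5 mice/point, ≥5 doses varied 2-fold, each mouse used once. AD50 = antagonist dose reducing agonist-induced writhing inhibition to 50%.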

[10] = target: Serotonin receptor 2a and 2c (5HT2A and 5HT2C) (Rattus norvegicus, UniProt P08909+P14842); test: Tested for affinity against serotonin 5-HT2 receptor using […] (frontal cortex) in rat brain; format: tissue-based
[11] = target: Kappa-type opioid receptor (Mus musculus) (UniProt P33534); test: Antagonist activity towards U50 488 induced kappa opioid receptor by mouse writhing assay at 2.5 mg/kg subcutaneously; format: functional, organism-based; parameters: dose 2.5 mg/kg
Sequence of Kappa-type opioid receptor (Mus musculus) (P33534 whole entry): as the sequence (P34975 whole entry) above, with E11D, A17S, P51S, V308A counted along it
In short: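 Mouse acetic acid writhing: 0.6% acetic acid ip, writhes counted for 10 min starting 5 min after injection. 5 mice/point, ≥5 doses varied 2-fold, each mouse used once. AD50 = antagonist dose reducing agonist-induced writhing inhibition to 50%.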

[12] = target: Dopamine receptor; test: Tested for affinity against dopamine autoreceptor using [3H]apomorphine in rat brain; format: tissue-based
[13] = Tested for affinity against serotonin 5-HT1 receptor using [3H]5-HT in rat brain; format: tissue-based; in short: as §1

With C[C@H]1CN(CC[C@H](O)C2CCCCC2)CC[C@@]1(C)c1cccc(O)c1 the IC50 [1] was over 5 µM, the IC50 [2] was over 1 µM and the Ke [3] was 0.24 nM. For the same compound, the Ke [4] was 0.31 nM, the ED50 [5] was 0.04 mg/kg and the AD50 [6] was 0.38 mg/kg. For the same compound, the Ki [7] was 0.0052 µM, the IC50 [8] was over 10 µM and the AD50 [9] was 0.015 mg/kg. It also gave an IC50 [10] of over 1 µM, an AD50 [11] of 0.05 mg/kg and an IC50 [12] of over 1 µM. It also gave an IC50 [13] of over 1 µM.
